Among the data in ChEMBL document CHEMBL3351359, “Design and synthesis of novel 2,4-diaryl-5H-indeno[1,2-b]pyridine derivatives, and their evaluation of topoisomerase inhibitory activity and cytotoxicity” (Bioorg Med Chem, 2015) are IC50, inhibition and Ratio values, retold here.

Some results are limits rather than exact numbers.

In one assay the test system is MCF7. The assay is described as follows: Cytotoxicity against human MCF7 cells after 2 days by CCK-8 assay. The conditions noted are these: MCF7, 48 h. It is filed as functional, cell-based. The gist of the method:
(§1)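 Cells seeded at 2~4 × 10^4 per well, grown overnight in medium with 10% FBS at 37 °C, 5% CO2. On day 2, after 4 h FBS starvation, medium replaced with medium containing graded compound concentrations. On day 4, CCK-8 added for 4 h, then absorbance read at 450 nm. IC50 from four-parameter logistic fit. Mean ± S.D. of three experiments, each run in triplicate.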
(In general: Tetrazolium dyes change colour on reduction, which living cells bring about.)

Another assay deals with HeLa. The assay is described as follows: Cytotoxicity against human HeLa cells after 2 days by CCK-8 assay. It is filed as functional, cell-based. The conditions noted are these: 48 h. The gist of the method:
as §1

The target of assay [1] is T1, DNA topoisomerase 1 (Homo sapiens) (UniProt P11387).
T1 sequence (whole entry): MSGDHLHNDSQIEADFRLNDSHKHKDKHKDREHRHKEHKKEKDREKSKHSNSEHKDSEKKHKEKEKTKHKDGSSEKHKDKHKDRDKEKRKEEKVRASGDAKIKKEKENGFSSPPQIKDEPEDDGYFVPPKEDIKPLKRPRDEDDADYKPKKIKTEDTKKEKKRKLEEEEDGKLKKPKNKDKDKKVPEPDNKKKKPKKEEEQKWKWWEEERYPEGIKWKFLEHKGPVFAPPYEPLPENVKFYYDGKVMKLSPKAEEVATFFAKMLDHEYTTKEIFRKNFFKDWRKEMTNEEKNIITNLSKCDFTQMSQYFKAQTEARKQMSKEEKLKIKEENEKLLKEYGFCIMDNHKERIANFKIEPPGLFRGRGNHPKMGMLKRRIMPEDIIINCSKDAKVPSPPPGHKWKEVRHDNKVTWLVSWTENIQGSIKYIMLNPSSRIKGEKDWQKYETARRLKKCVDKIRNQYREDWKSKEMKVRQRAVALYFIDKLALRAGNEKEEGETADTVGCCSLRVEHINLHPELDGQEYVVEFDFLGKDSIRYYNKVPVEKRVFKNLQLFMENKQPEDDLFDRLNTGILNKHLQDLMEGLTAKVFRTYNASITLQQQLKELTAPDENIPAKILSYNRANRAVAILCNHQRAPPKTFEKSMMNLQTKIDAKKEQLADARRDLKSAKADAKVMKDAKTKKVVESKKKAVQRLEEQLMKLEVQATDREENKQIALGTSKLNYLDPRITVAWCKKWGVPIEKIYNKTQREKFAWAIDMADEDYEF
The assay is described as follows: Inhibition of human recombinant topoisomerase-1 assessed as conversion of super-coiled plasmid DNA pBR322 to relaxed DNA at 20 uM after 30 mins by ethidium bromide staining-based agarose gel electrophoresis (reference value: 25.9%). A digest of the protocol:
(§2)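 Relaxation of supercoiled pBR322 (100 ng) by 0.4 units recombinant human topo I, with or without compound (20 mM DMSO stocks), for 30 min at 37 °C. Buffer: 10 mM Tris-HCl pH 7.9, 150 mM NaCl, 0.1% BSA, 1 mM spermidine, 5% glycerol. Stopped with sarcosyl. Run on 1% agarose in TAE at 15 V for 7 h, stained with ethidium bromide, bands quantified under UV.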

The nature of assay [2]: Cytotoxicity against human HCT15 cells after 2 days by CCK-8 assay. It is filed as functional, cell-based. The conditions noted are these: HCT-15, 48 h. The gist of the method:
as §1

Assay [3] concerns the target DNA topoisomerase 2-alpha (Homo sapiens) (UniProt P11388). The assay is described as follows: Inhibition of human recombinant topoisomerase-2 alpha assessed as conversion of super-coiled plasmid DNA pBR322 to relaxed DNA at 100 uM after 30 mins by ethidium bromide staining-based agarose gel electrophoresis (reference value: 32.4%). A digest of the protocol: (§3)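 Supercoiled pBR322 (200 ng) incubated with 1 unit human topo IIα, with or without compound, for 30 min at 30 °C. Buffer: 10 mM Tris-HCl pH 7.9, 50 mM NaCl, 5 mM MgCl2, 1 mM EDTA, 1 mM ATP, 15 μg/mL BSA. Stopped with EDTA. Run on 1% agarose in TAE at 25 V for 4 h, stained with ethidium bromide, supercoiled DNA quantified under UV.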

Assay [4] has as its target T1, DNA topoisomerase 1 (Homo sapiens). The assay is described as follows: Inhibition of human recombinant topoisomerase-1 assessed as conversion of super-coiled plasmid DNA pBR322 to relaxed DNA at 100 uM after 30 mins by ethidium bromide staining-based agarose gel electrophoresis (reference value: 45.2%). A digest of the protocol: as §2
The test system of another assay is DU-145. The assay is described as follows: Cytotoxicity against human DU145 cells after 2 days by CCK-8 assay. Type of assay: functional, cell-based. The settings on record: DU-145, 48 h. A digest of the protocol:
as §1

The target of assay [5] is T1, DNA topoisomerase 1 (Homo sapiens). The assay is described as follows: Inhibition of human recombinant topoisomerase-1 assessed as conversion of super-coiled plasmid DNA pBR322 to relaxed DNA at 20 uM after 30 mins by ethidium bromide staining-based agarose gel electrophoresis (reference value: 19.6%). The gist of the method:
as §2

The target of assay [6] is DNA topoisomerase 2-alpha (Homo sapiens) (UniProt P11388). The assay is described as follows: Inhibition of human recombinant topoisomerase-2 alpha assessed as conversion of super-coiled plasmid DNA pBR322 to relaxed DNA at 20 uM after 30 mins by ethidium bromide staining-based agarose gel electrophoresis (reference value: 46.7%). The gist of the method:
as §3

For assay [7] the target is unchanged. The assay is described as follows: Inhibition of human recombinant topoisomerase-2 alpha assessed as conversion of super-coiled plasmid DNA pBR322 to relaxed DNA at 100 uM after 30 mins by ethidium bromide staining-based agarose gel electrophoresis relative to etoposide.
Assay [8] shares this target. The assay is described as follows: Inhibition of human recombinant topoisomerase-2 alpha assessed as conversion of super-coiled plasmid DNA pBR322 to relaxed DNA at 100 uM after 30 mins by ethidium bromide staining-based agarose gel electrophoresis (reference value: 87.8%). The gist of the method: as §3
Assay [9] concerns the target T1, DNA topoisomerase 1 (Homo sapiens). The assay is described as follows: Inhibition of human recombinant topoisomerase-1 assessed as conversion of super-coiled plasmid DNA pBR322 to relaxed DNA at 100 uM after 30 mins by ethidium bromide staining-based agarose gel electrophoresis (reference value: 62.9%). A digest of the protocol: as §2
The target is the same in assay [10]. The assay is described as follows: Inhibition of human recombinant topoisomerase-1 assessed as conversion of super-coiled plasmid DNA pBR322 to relaxed DNA at 100 uM after 30 mins by ethidium bromide staining-based agarose gel electrophoresis relative to camptothecin.
The target of assay [11] is DNA topoisomerase 2-alpha (Homo sapiens) (UniProt P11388). The assay is described as follows: Inhibition of human recombinant topoisomerase-2 alpha assessed as conversion of super-coiled plasmid DNA pBR322 to relaxed DNA at 100 uM after 30 mins by ethidium bromide staining-based agarose gel electrophoresis (reference value: 83.7%). A digest of the protocol:
as §3

The target in assay [12] is T1, DNA topoisomerase 1 (Homo sapiens). The assay is described as follows: Inhibition of human recombinant topoisomerase-1 assessed as conversion of super-coiled plasmid DNA pBR322 to relaxed DNA at 100 uM after 30 mins by ethidium bromide staining-based agarose gel electrophoresis (reference value: 51.5%). A digest of the protocol:
as §2

The target of assay [13] is DNA topoisomerase 2-alpha (Homo sapiens) (UniProt P11388). The assay is described as follows: Inhibition of human recombinant topoisomerase-2 alpha assessed as conversion of super-coiled plasmid DNA pBR322 to relaxed DNA at 20 uM after 30 mins by ethidium bromide staining-based agarose gel electrophoresis (reference value: 42.1%). The gist of the method: as §3
Sequence of DNA topoisomerase 2-alpha (Homo sapiens) (P11388 whole entry): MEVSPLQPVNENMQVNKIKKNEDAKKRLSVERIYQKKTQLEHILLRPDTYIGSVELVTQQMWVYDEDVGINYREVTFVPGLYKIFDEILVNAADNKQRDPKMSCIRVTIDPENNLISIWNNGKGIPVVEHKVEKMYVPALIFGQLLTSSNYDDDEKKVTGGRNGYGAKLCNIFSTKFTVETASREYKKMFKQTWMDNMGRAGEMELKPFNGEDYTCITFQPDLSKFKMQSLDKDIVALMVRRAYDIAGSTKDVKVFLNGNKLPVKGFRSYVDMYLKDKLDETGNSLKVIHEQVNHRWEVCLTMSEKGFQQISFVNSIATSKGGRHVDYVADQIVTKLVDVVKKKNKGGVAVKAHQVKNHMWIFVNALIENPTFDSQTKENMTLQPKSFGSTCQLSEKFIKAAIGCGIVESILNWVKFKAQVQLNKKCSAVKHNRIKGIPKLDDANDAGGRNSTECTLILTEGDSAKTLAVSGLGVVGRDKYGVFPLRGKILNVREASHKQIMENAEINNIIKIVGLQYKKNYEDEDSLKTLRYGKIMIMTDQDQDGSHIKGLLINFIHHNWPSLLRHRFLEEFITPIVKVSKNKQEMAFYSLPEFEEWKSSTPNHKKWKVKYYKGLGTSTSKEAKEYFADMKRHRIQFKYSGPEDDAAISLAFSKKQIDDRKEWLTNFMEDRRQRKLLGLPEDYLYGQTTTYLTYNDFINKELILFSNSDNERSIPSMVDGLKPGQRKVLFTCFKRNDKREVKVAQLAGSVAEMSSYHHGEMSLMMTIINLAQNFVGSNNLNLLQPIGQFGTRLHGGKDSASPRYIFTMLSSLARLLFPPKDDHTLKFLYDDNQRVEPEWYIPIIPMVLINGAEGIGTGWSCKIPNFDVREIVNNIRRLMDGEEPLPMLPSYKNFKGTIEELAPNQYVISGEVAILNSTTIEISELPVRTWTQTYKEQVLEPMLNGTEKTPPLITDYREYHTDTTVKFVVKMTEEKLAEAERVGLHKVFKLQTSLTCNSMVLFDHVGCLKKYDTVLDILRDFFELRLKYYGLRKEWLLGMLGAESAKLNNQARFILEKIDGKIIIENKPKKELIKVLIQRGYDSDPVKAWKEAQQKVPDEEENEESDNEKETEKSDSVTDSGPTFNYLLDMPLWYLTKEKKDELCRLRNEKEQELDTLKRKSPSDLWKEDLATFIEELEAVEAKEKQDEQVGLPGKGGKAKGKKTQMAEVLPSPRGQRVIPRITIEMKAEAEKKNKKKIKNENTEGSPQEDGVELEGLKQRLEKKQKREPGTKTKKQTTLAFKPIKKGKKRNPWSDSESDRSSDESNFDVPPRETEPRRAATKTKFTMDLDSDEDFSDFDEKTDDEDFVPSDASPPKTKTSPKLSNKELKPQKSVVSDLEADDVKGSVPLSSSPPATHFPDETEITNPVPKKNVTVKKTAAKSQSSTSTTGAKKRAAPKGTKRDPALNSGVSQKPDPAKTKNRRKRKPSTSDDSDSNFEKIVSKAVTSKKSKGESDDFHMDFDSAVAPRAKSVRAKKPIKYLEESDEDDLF
For assay [14] the target is unchanged. The assay is described as follows: Inhibition of human recombinant topoisomerase-2 alpha assessed as conversion of super-coiled plasmid DNA pBR322 to relaxed DNA at 20 uM after 30 mins by ethidium bromide staining-based agarose gel electrophoresis (reference value: 20.2%). A digest of the protocol: as §3

As a reminder, the IC50 is the concentration needed to halve the response being measured. The inhibition is the relative decrease from the control value, in per cent. With `c1ccc(-c2cc(-c3cccs3)c3c(n2)-c2ccccc2C3)nc1`, the IC50 in the assay on MCF7 was determined as 11 µM; in the assay with HeLa it was 20.5 µM; in assay [2], 9.1 µM; in the assay on DU-145 it was 6.7 µM. For the same compound, the inhibition came out at 12% in [1], 9% in [3] and 58.5% in assay [4].

As to `c1coc(-c2cc(-c3ccoc3)c3c(n2)-c2ccccc2C3)c1`, the IC50 is over 50 µM in the assay with MCF7, 20.2 µM in assay [2] and over 50 µM with DU-145. In addition, the inhibition was found to be 1.5% in [5], 0% in [6], 100% in assay [8] and 52.5% in assay [9]. In addition, the Ratio in [7] worked out at 1.14; in [10], 0.83.

Turning to `c1ccc(-c2cc(-c3ccco3)nc3c2Cc2ccccc2-3)cc1`, the IC50 in the assay on MCF7 was over 50 µM; in the assay on HeLa, 5.22 µM; in assay [2], 16.6 µM; in the assay with DU-145 it was 7.74 µM. The inhibition is 5.7% in [1], 18.7% in assay [3] and 41.3% in assay [4]. The Ratio in [7] is 0.58; in assay [10], 0.91.

For the compound `c1ccc2c(c1)Cc1c(-c3ccoc3)cc(-c3ccsc3)nc1-2`, the values for the inhibition in [11], in assay [12] and in [13] were 95.9%, 1.2% and 10.9%, respectively. Also, the IC50 in the assay with MCF7 is over 50 µM; in the assay on HeLa it was over 50 µM; in assay [2], 20.6 µM; with DU-145, over 50 µM. Besides, the Ratio in [7] is 1.15; in [10], under 0.2.

Take `c1coc(-c2cc(-c3cccs3)nc3c2Cc2ccccc2-3)c1`: the IC50 in the assay with MCF7 was 4.11 µM; in the assay on HeLa, 3.2 µM; in [2] it was 37.7 µM; with DU-145, 6.71 µM. Moreover, the inhibition in assay [1] came to 3.9%; in assay [14], 14.6%; in [3] it was 40.5%; in assay [4], 76.3%. The Ratio in assay [7] came out at 1.25; in assay [10], 1.69.

As to `c1ccc2c(c1)Cc1c(-c3ccsc3)cc(-c3ccsc3)nc1-2`, the values for the IC50 (in the assay on MCF7; in [2]; in the assay on DU-145) were over 50 µM, 16.4 µM and over 50 µM, respectively. The inhibition in assay [5] worked out at 2.9%; in [6], 0%; in assay [8] it was 100%; in assay [9], 90.9%. Also, the Ratio in assay [7] was determined as 1.14; in assay [10], 1.45.

As to `c1coc(-c2cc(-c3ccco3)c3c(n2)-c2ccccc2C3)c1`, the IC50 with MCF7 is 5.4 µM; in the assay with HeLa, 8.14 µM; in assay [2], over 50 µM; in the assay on DU-145 it was 20.6 µM. The inhibition worked out at 6.4% in [1], 15% in [14], 44.6% in [3] and 38.2% in assay [4]. Further, the values for the Ratio in assay [7] and in assay [10] were 1.38 and 0.85, respectively.

Turning to `c1coc(-c2cc(-c3ccsc3)c3c(n2)-c2ccccc2C3)c1`, the inhibition worked out at 100% in [11], 0% in [12] and 93% in assay [13]. In addition, the IC50 (with MCF7; with HeLa; in [2]; in the assay on DU-145) was over 50 µM throughout. In addition, the Ratio in [7] was 1.19; in assay [10], under 0.2.

In the case of `c1coc(-c2cc(-c3ccsc3)nc3c2Cc2ccccc2-3)c1`, the figures for the inhibition in assay [11], in assay [12] and in assay [13] were 84.1%, 2.8% and 68.5%, respectively. The IC50 is over 50 µM in the assay on MCF7, over 50 µM in the assay on HeLa, 31.6 µM in assay [2] and over 50 µM in the assay on DU-145. Also, the Ratio in [7] was 1; in assay [10] it was under 0.2.

`c1ccc(-c2cc(-c3ccco3)nc3c2Cc2ccccc2-3)nc1`: the IC50 was 3.08 µM in the assay on MCF7, 4.13 µM with HeLa, 8.5 µM in assay [2] and over 50 µM in the assay on DU-145. Also, the inhibition in assay [5] was 0.5%; in assay [6] it was 100%; in assay [8] it was 100%; in assay [9] it was 40.7%. In addition, the Ratio in [7] is 1.14; in [10], 0.65.
